From paper PMC13499490 (International Journal for Parasitology: Drugs and Drug …, 2026)

Legend:
[1] = test system: T. cruzi extracts (TCH) translating capped and polyadenylated Renilla luciferase reporter mRNA; assay type: biochemical, Trypanosoma cruzi; details: for % Inhibition: initial screen, 40 μM, Renilla luciferase signal relative to DMSO; for concentration above which translation was fully inhibited: Fig. 3C
[2] = test system: supplemented TCH extract translating capped and polyadenylated Renilla mRNA; test: Miniaturized low-volume; assay type: biochemical, Trypanosoma cruzi; details: 8 μL; for % Inhibition (40 µM): Table S3, 40 µM; for inhibition of translation in T. cruzi extract (in words): 40 μM, 2 h, Fig. 3B
[3] = test system: protein synthesis in T. cruzi epimastigotes (WT, DM28c strain); test: Puromycylation assay in living epimastigotes; assay type: cell-based, Trypanosoma cruzi; details: 40 μM, 1 h pre-incubation, then puromycin 10 μg/mL 15 min
Method in brief: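 Dm28c epimastigotes at 1 × 10⁷/mL in LIT-10% FBS, preincubated 1 h at 28°C with test compound (40 μM, from DMSO), with DMSO and 5 μM cycloheximide controls. Puromycin at 10 μg/mL, 15 min, 28°C; cells RIPA-lysed. 20 μg protein run on 10% SDS-PAGE and blotted with anti-puromycin mAb (1:100, overnight, 4°C), then IRDye680 secondary; anti-aldolase loading control. 150–20 kDa signal quantified relative to DMSO; 2–4 independent experiments.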

[4] = test system: rabbit reticulocytes (Retic Lysate IVT kit) translating Renilla mRNA; test: In vitro translation by rabbit reticulocyte lysate; assay type: biochemical; details: 10 µM, 1 hour, Fig. S5
Method in brief: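 Commercial rabbit reticulocyte lysate run per kit instructions, 0.6 μg per reaction of the capped, polyadenylated Renilla luciferase mRNA used in the parasite-extract assays.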

Plasmodium falciparum = details: ref Plouffe et al., 2008; cited from earlier work
[5] = test system: T. cruzi amastigotes (Sylvio X10/1 clone) in U2OS cells; test: Intracellular amastigote proliferation in infected U2OS cells; assay type: cell-based, Trypanosoma cruzi; details: for EC50: Trypanosoma cruzi, U2OS, 48 h, read-out: EC50 intracellular amastigotes; for selectivity index: from EC50 and CC50 averages, U2OS cells
Method in brief: (§1)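 U2OS cells, grown in DMEM with 10% FBS at 37°C and 5% CO2, seeded at 500 cells/well in 384-well plates and infected after 24 h with 5000 Sylvio X10/1 trypomastigotes. Treated 24 h later with test compound (100 μM to 0.7 nM, 0.5% DMSO) for 48 h, with benznidazole and DMSO controls. Cells fixed in 4% paraformaldehyde, stained with DAPI and DRAQ5, imaged by high-content analysis. Amastigote-to-cell ratio normalised to untreated (100%) and non-infected (0%) wells. EC50 and CC50 from three-parameter nonlinear fit; selectivity index from mean EC50 and CC50.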

[6] = test system: T. cruzi amastigotes (DM28c parasite strain) in Vero cells; test: Amastigote proliferation and cytotoxicity in Vero cells; assay type: cell-based, Trypanosoma cruzi; details: DM28c trypomastigotes, Fig. S6
[7] = Host cell cytotoxicity in infected U2OS cells; assay type: cell-based; details: human
Method in brief: as §1

[8] = test system: T. cruzi epimastigotes (DM28c); test: Epimastigote proliferation, SYBR Green assay; assay type: cell-based, Trypanosoma cruzi; details: for EC50: Trypanosoma cruzi, 72 h, read-out: EC50 epimastigote proliferation; for concentration for maximal inhibition / full block of epimastigote growth: growth curves; for effect on epimastigote growth (in words): Fig. S2, 1% DMSO
PAK4 = details: mammalian cells; ref Pereira-Veiga et al., 2025; cited from earlier work
[9] = test system: T. cruzi parasite extract translating Renilla mRNA; test: Miniaturized 5 μL T. cruzi in vitro translation assay; assay type: biochemical, Trypanosoma cruzi; details: 5 μl format, 40 μM, Fig. 5D
Method in brief: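 Extract from DM28c-derived epimastigotes, lysed by nitrogen cavitation; the 30,000 × g supernatant was supplemented with translation buffer containing ATP, GTP, creatine phosphate/kinase, amino acids and spermidine. Reaction of 5 μL: 2 μL lysate, 1 μL test compound (40 μM), 2 μL SP6-transcribed capped, polyadenylated spliced-leader–Renilla luciferase mRNA (22 ng). Luminescence read after adding Renilla luciferase reagent.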

With `CC1CCC(C(C)C)C(OC(=O)Cn2c(-c3ccc(Br)cc3)[n+](C)c3ccccc32)C1.[Cl-]` (stereo not drawn) [Compound 3] the “% Inhibition” value [1] was ~20%.

In the case of `Cl.Fc1cccc(Nc2nc(NCC3CCCO3)c3ccccc3n2)c1` (stereo not drawn) [Compound 39A], the “% Inhibition (40 µM)” value [2] is reported as “over 50%”.

With `Cl.Oc1ccc(Nc2nc(NCC3CCCO3)c3ccccc3n2)cc1` (stereo not drawn) [Compound 39B] the “% Inhibition (40 µM)” value [2] was “over 50%”.

For `c1ccc2c(NCC3CCCO3)nc(Nc3ccncc3)nc2c1` (stereo not drawn) [Compound 39C], the “% Inhibition (40 µM)” value [2] was “around 50%”.

For `Cl.Fc1ccc(Nc2nc(NCC3CCCO3)c3ccccc3n2)cc1` (stereo not drawn) [Compound 39D], the “puromycin incorporation into elongating protein chains (in words)” value [3] was “inhibited puromycin incorporation”.

For `CN(C)c1nc(NCC2CCCO2)c2ccccc2n1.Cl` (stereo not drawn) [Compound 39F], the “% Inhibition (40 µM)” value [2] was “around 50%”.

For `COc1ccccc1Nc1nc(NCC2CCCO2)c2ccccc2n1` (stereo not drawn) [Compound 39G], the “inhibition of protein synthesis by reticulocyte lysate (in words)” value [4] is listed as “did not inhibit”, the “Plasmodium falciparum inhibition (in words)” value (Plasmodium falciparum) is listed as “P. falciparum inhibitors” and the “% Inhibition (40 µM)” value [2] is listed as “over 50%”. The “puromycin incorporation into elongating protein chains (in words)” value [3] was “inhibited puromycin incorporation”, the EC50 [5] was 0.08 ± 0.07 µM and the selectivity index [5] was ~415. For the same molecule, the “EC50 and CC50 values compared with the U2OS/Sylvio experiment (in words)” value [6] was “slightly high values”, the CC50 at 48 h [7] was 33 ± 20 µM and the EC50 [8] was 2.8 ± 0.2 µM. For the same molecule, the “concentration for maximal inhibition / full block of epimastigote growth” value [8] was ~15 µM.

In the case of `Fc1ccccc1Nc1nc(NCC2CCCO2)c2ccccc2n1` (stereo not drawn) [Compound 39H], the “Plasmodium falciparum inhibition (in words)” value (Plasmodium falciparum) is listed as “P. falciparum inhibitors”, the “% Inhibition (40 µM)” value ([2]; 40 µM) is listed as “over 50%” and the “puromycin incorporation into elongating protein chains (in words)” value [3] is listed as “inhibited puromycin incorporation”. For the same molecule, the EC50 [5] was 0.4 ± 0.2 µM, the selectivity index [5] was ~200 and the “EC50 and CC50 values compared with the U2OS/Sylvio experiment (in words)” value [6] was “Comparable values”. For the same molecule, the CC50 at 48 h [7] was 84 ± 40 µM, the EC50 [8] was 4.8 ± 2 µM and the “concentration for maximal inhibition / full block of epimastigote growth” value [8] was > 50 µM.

For `Cl.OCCNc1nc(NCC2CCCO2)c2ccccc2n1` (stereo not drawn) [Compound 39I], the “% Inhibition (40 µM)” value [2] was “over 50%”.

With `Cl.Clc1cccc(Nc2nc(N3CCOCC3)c3ccccc3n2)c1` [Compound 39K] the “% Inhibition (40 µM)” value [2] was “over 50%”.

With `Cl.OCCNc1nc(Nc2ccccc2)nc2ccccc12` [Compound 39L] the “% Inhibition (40 µM)” value ([2]; 40 µM) was “around 50%”.

With `Cl.c1ccc(CNc2nc(NCC3CCCO3)c3ccccc3n2)nc1` (stereo not drawn) [Compound 39M] the “% Inhibition (40 µM)” value [2] was “less than 40%”.

For `COc1cccc(Nc2nc(NCC3CCCO3)c3ccccc3n2)c1.Cl` (stereo not drawn) [Compound 39], the “PAK4 inhibition (in words)” value (PAK4) is given as “inhibit PAK4”, the “% Inhibition” value [1] is given as ~20% and the “inhibition of in vitro translation (in words)” value [9] is given as “clear inhibition”. The “puromycin incorporation into elongating protein chains (in words)” value [3] was “inhibited puromycin incorporation”.

In the case of `Cc1ccc2c(c1)sc(-c1ccc(N(C)C)cc1)[n+]2C.[I-]` [Compound 43], the “puromycin incorporation into elongating protein chains (in words)” value [3] is reported as “inhibited puromycin incorporation”.

In the case of `c1ccc(Nc2nc(NCC3CCCO3)c3ccccc3n2)cc1` (stereo not drawn) [Compound 97], the “Plasmodium falciparum inhibition (in words)” value (Plasmodium falciparum) is given as “inhibit Plasmodium falciparum”.

With `C[C@@H]1[C@H](O)[C@@H](C)/C=C/C=C/C=C/C=C/C=C/C=C/C=C/[C@H](O[C@@H]2O[C@H](C)[C@@H](O)[C@H](N)[C@@H]2O)C[C@@H]2O[C@](O)(C[C@@H](O)C[C@@H](O)[C@H](O)CC[C@@H](O)C[C@@H](O)CC(=O)O[C@H]1C)C[C@H](O)[C@H]2C(=O)O` [Compound 108, Amphotericin B] the “% Inhibition” value [1] was ~100%.

In the case of `NC[C@@H]1O[C@H](O[C@H]2[C@@H](O)[C@H](O[C@@H]3[C@@H](O)[C@H](N)C[C@H](N)[C@H]3O[C@H]3O[C@H](CO)[C@@H](O)[C@H](O)[C@H]3N)O[C@@H]2CO)[C@H](N)[C@@H](O)[C@@H]1O` [Paromomycin, reference compound], the “inhibition of translation in T. cruzi extract (in words)” value [2] is reported as “did not inhibit translation”, the “inhibition of translation in T. cruzi extract (in words)” value ([2]; listed as paromomycin) is reported as “had no effect” and the “effect on epimastigote growth (in words)” value [8] is reported as “did not affect parasite growth”. For the same molecule, the “effect on epimastigote growth (in words)” value ([8]; listed as paromomycin) was “did not impact T. cruzi proliferation”.

For `C[C@@H]1C[C@@H]([C@H](O)CC2CC(=O)NC(=O)C2)C(=O)[C@@H](C)C1` [cycloheximide], the “concentration above which translation was fully inhibited” value [1] was “above 0.5 μM”.

For `CN[C@@H]1C[C@H](N)[C@@H](O)[C@H](O[C@H]2O[C@H](CO)[C@H](O)[C@@H]3O[C@@]4(O[C@@H]23)O[C@H]([C@H](N)CO)[C@H](O)[C@H](O)[C@H]4O)[C@H]1O` [hygromycin], the “concentration above which translation was fully inhibited” value [1] was “above 50 nM”.
